An excerpt weighted towards active compounds, which were near 4.2% of everything screened.
UPR XBP1 act: activators of adaptive arm of unfolded protein response (XBP1); activation, % at 20 µM; CHO-XBP1 luciferase reporter, IRE1-XBP1 UPR activation, luminescence; percent of tunicamycin response, DMSO as zero; 330,000 compounds, 0.33% hits;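 active = versus positive control, 20 µM dose yields 30% or more activation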;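 also: 100% = tunicamycin at 10 µg/mL and 0% = DMSO only wells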
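Material: CHO cell line with stable XBP1 luciferase reporter; buffer or medium: F12 medium containing 10% fetal bovine serum; compound: single point, 20 µM final compound, 1% DMSO; incubation: 6 h treatment, 37 °C; measured by: glow luminescence from Steady-Glo reagent; evaluation: activation, % of tunicamycin; control set: tunicamycin high, DMSO low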
ANO1 block: inhibitors of mouse TMEM16A calcium-activated chloride channel; Q8BHY3; HEK293 TMEM16A/YFP iodide influx fluorescence, ionomycin; normalized B-score (activity score, 25-100; higher = stronger inhibition) at 10 µM; 310,000 compounds, 1.2% hits;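 active = ratio plate-corrected score three or more library SD toward inhibition, starting fluorescence score within five deviations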;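 also: score derived from kinetic fluorescence span divided by baseline fluorescence per well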
Lipid droplet: modulators of hepatic lipid droplet formation. AML12 mouse hepatocytes, oleate lipid droplets, BODIPY imaging. inhibition, % at 6.5 µM. 240,000 compounds, 0.4% hits. AID 1656;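 active = lipid droplet intensity inhibited by at least 50%, with more than 500 cells counted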
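Technique: fluorescence imaging, 20x objective, two fields per well / Assay system: AML12 hepatocytes (mouse) / Measure: % inhibition of lipid droplet signal / Doses: 6.5 µM single-point dosing / Incubation: overnight exposure / Reagent: 100 µM oleic acid challenge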
UPR CHOP act: activators of apoptotic arm of unfolded protein response (CHOP). CHO-CHOP luciferase reporter, UPR activation, luminescence; percent of tunicamycin response over DMSO baseline. activation, % at 10 µM. 330,000 compounds, 0.34% hits. AID 449763;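 active = at 10 µM dose, activation of 40% or more, normalized to positive control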;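 also: 100% = tunicamycin at 10 µg/mL and 0% = DMSO alone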
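Evaluation: % reporter activation, DMSO baseline versus tunicamycin full activation; System: CHO-CHOP luciferase reporter cell line; Input: 500 cells/well; Incubation: 6 h compound treatment, 37 °C; Measured by: Steady-Glo luciferase luminescence; Dosing: one dose, 10 µM in 0.5% DMSO; Buffer or medium: F12 medium, 10% FBS; Benchmarks: positive tunicamycin 10 µg/mL, negative DMSO alone.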
CHOP inh: inhibitors of CHOP induction in ER stress response; inhibition, % at 10 µM; 220,000 compounds, 3.8% hits; AID 2732; CHO-K1 CHOP-promoter luciferase, tunicamycin-induced, 15-18 h;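 active = compounds that reduced the stress-induced luciferase reporter signal by more than about 70% of percent inhibition, limit read from the data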;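 also: 0% = tunicamycin plus vehicle and 100% = wells without tunicamycin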
ANO1 activ: mouse TMEM16A channel activation, primary screen; Q8BHY3; HEK293 TMEM16A/YFP-H148Q/I152L, iodide quench fluorescence; stronger effect = lower value; B-score at 10 µM; 340,000 compounds, 0.3% hits; AID 623877;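 active = fluorescence-ratio B-score plate-corrected deviation score at least 3 library SD below zero, with starting fluorescence score within 5 deviations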;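 also: channel opened by trigger with iodide after compound preincubation; score built on the fluorescence ratio of max minus min over baseline; more negative score means more quench and so TMEM16A activation or potentiation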
TMEM16A reconf: reconfirmed blocker of mouse TMEM16A calcium-activated chloride channel; shares compounds with ANO1 block; HEK293 TMEM16A/YFP-H148Q, iodide quench fluorescence; ionomycin added to raise cell calcium; inhibition, % at 10 µM; 2,300 compounds, 39% hits; AID 652189;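 active = mean duplicate percent inhibition, scaled so buffer wells are 0 and the reference blocker 100, over three buffer SD above buffer mean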
HEK293 Ca mobil: counter-screen for TMEM16A inhibitors: effect on calcium mobilization | shares compounds with ANO1 block | TMEM16A/YFP HEK293, Fluo4 calcium mobilization | calcium response (% of ionomycin), % at 10 µM | 2,300 compounds, 2% hits;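 active = duplicate-averaged calcium signal over 20% of the ionomycin maximum, relative to buffer baseline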;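 also: each well's signal is peak minus trough fluorescence divided by its pre-addition baseline; 0% = buffer wells and 100% = ionomycin wells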
Parental YFP cnt: acts in parental YFP-HEK293 cells lacking TMEM16A, counter-screen. YFP ratio F(max-min)/F0 at 10 µM. AID 652233. shares compounds with ANO1 block. 2,300 tested, under 10 active. iodide YFP quench, ionomycin;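 active = yellow fluorescent protein signal ratio exceeding the buffer control mean by over 5 SD of those controls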;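 also: ratio is mean of duplicate wells from kinetic YFP trace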
ClC-1 rat inh: blocks the rat ClC-1 voltage-dependent chloride channel. CHO ClC-1-YFP, iodide influx fluorescence quench; iodide control reads 0, buffer control 100. shares compounds with ANO1 block. ratio percent, % at 10 µM. 2,300 tested, under 10 active;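 active = duplicate-mean ratio percent above the mean of iodide-only control wells, which defines zero, plus 5 of their SD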;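 also: higher percent means stronger block of ClC-1 iodide influx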
Target sequence (P35524 whole entry, looked up): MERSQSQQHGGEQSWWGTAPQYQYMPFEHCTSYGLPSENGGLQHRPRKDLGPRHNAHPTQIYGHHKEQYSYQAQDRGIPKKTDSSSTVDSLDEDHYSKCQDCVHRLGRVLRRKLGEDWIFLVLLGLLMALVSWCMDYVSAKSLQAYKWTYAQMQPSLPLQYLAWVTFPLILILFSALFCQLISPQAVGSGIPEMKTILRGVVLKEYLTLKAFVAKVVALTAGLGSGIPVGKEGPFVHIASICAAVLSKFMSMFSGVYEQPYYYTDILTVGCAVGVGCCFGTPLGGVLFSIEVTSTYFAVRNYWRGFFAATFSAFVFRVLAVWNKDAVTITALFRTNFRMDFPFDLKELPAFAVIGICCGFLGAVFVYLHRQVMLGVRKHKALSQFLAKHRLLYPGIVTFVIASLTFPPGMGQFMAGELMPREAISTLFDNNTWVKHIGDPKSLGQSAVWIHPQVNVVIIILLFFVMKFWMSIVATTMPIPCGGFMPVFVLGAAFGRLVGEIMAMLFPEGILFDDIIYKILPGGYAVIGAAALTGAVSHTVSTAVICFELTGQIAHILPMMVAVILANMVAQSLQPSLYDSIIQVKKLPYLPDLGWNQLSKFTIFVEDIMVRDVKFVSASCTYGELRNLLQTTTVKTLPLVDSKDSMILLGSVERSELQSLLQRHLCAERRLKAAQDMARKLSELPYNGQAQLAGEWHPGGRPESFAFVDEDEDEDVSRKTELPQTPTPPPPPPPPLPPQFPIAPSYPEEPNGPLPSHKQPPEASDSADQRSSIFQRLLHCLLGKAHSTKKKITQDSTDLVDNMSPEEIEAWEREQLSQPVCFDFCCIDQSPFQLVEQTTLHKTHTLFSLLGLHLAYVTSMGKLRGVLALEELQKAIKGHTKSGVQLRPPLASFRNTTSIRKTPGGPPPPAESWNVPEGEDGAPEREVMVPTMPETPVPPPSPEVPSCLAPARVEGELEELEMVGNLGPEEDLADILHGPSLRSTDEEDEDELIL
Numbers without * were called inactive; i = inactive; x = not tested or not shown.

SMILES	UPR XBP1 act	ANO1 block	Lipid droplet	UPR CHOP act	CHOP inh	ANO1 activ	TMEM16A reconf	HEK293 Ca mobil	Parental YFP cnt	ClC-1 rat inh
CCC(Sc1nc(C)cc(=O)[nH]1)C(=O)Nc1nc(-c2ccccc2)cs1 (stereo not given)	2	25*	5	-1	11	i	43%*	i	-1.1	-10
COc1cc(C(=O)N2CCN(S(=O)(=O)c3ccc(C)cc3)CC2)ccc1OCC(=O)N1CCOCC1	x	x	x	x	x	i	x	x	x	x
O=C(COC(=O)c1cc([N+](=O)[O-])ccc1NCCO)Nc1cccnc1Cl	-3	x	x	-1	x	i	x	x	x	x
CC(=O)c1ccc(N(CC(=O)NC2CCCCC2)C(=O)CNC(=O)c2cccs2)cc1	-5	i	-7	-2	x	i	x	x	x	x
Cc1ccccc1-n1c(SCC(=O)NCc2cccs2)nc2ccccc2c1=O	-2	i	0	-1	-1	i	x	x	x	x
CCN(c1ccccc1)S(=O)(=O)c1cc(NC(=O)COC(=O)C2CC2)ccc1Cl	-3	100*	-2	1	9	i	i	i	-0.9	-4
COc1ccc(C)cc1NC(=O)NCCC1=CCCCC1	1	100*	-10	1	25	i	i	i	-0.87	-5
Cc1ccc(NC(=O)c2ccc(NS(=O)(=O)c3ccc4[nH]c(=O)[nH]c4c3)cc2)nc1	0	i	x	1	x	i	x	x	x	x
COc1ccc(S(=O)(=O)N2CCN=C2SCc2cccc(C)c2)cc1	0	25*	-12	-1	x	i	i	i	-1.2	-8
Cc1cc(C)cc(NC(=O)c2cc(C)nc3ccccc23)c1	-4	i	-3	-2	x	i	x	x	x	x
NC(=S)N/N=C/c1c(O)ccc2ccccc12	-5	i	-13	-1	22	i	x	x	x	x
O=C(c1cc(COc2c(F)cccc2F)on1)N1CCC(c2ccncc2)CC1	3	25*	-16	-1	57	i	i	i	-1.2	-22
O=C(NCC(F)(F)F)c1ccc(S(=O)(=O)N2CCN(C(=O)C3CCCO3)CC2)cc1 (stereo not given)	-1	x	x	2	x	i	x	x	x	x
O=C(Nc1nc(-c2ccc(Cl)s2)cs1)c1cccs1	13	25*	x	5	62	i	i	i	-0.96	-18
COc1ccc(C2=NCC(CSc3nnc(-c4ccc5c(c4)OCO5)o3)S2)cc1 (stereo not given)	0	100*	x	5	17	i	i	i	-0.98	-8
O=C(CC1C=Cc2ccccc2N1C(=O)c1ccccc1)c1ccccc1 (stereo not given)	-8	100*	-6	1	-7	i	20%*	i	-1.1	-2
COc1c(C(CC(C)C)OC(C)=O)ccc2c1C(=O)OCc1cc(C)cc(O)c1O2 (stereo not given)	0	100*	-15	4	72*	i	24%*	i	-1.1	-14
C/C(=N\NC(=O)c1cccnc1)c1cc2ccccc2o1	-2	i	5	-1	9	i	x	x	x	x
N#Cc1c(NC(=O)CSc2nnnn2C2CCCCC2)sc2c1CCCC2	0	25*	x	-1	24	i	i	i	-1.1	-8

High-throughput results as filed in PubChem BioAssay.
